≈ marks a conversion by molar mass, not a printed value. Numbered stars: 1 amine (or outer) side, 2 acyl side, 3 side chain; on linkers, the order of the positions; unused ones are H or OH. Bridge positions count the residues as written; N and C are the ends. Square brackets hold non-standard residues; d marks the D form. Peptide text beside a SMILES is read from it. * marks the point of attachment. pTerphenylCO(4''-OnC5H11) = CCCCCOc1ccc(-c2ccc(-c3ccc(C(=O)*)cc3)cc2)cc1; Orn(4R-OH,5R-OH) = O=C([C@H](C[C@@H](O)[C@@H](O)N[*:3])N[*:1])[*:2]; hTyr(3S-OH,4S-OH) = N[C@H](C(=O)O)[C@H](O)[C@@H](O)c1ccc(O)cc1; Pro(3S-OH,4S-Me) = C[C@H]1CN[C@H](C(=O)O)[C@H]1O; Hyp = O=C(O)[C@@H]1C[C@@H](O)CN1
Key:
Candida albicans [1] = assay: Antimicrobial activity against Candida albicans 5415 harboring FKS1 T1933C mutant gene and FKS1 hotspot1 S645P mutant gene by M27-A3 method in presence of 50% human serum; format: functional
How it was run: (§1)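 Broth microdilution per CLSI M27-A3 in RPMI 1640, done in triplicate on three separate days. Each strain was tested with and without 50% human serum. C. krusei ATCC 6258 and C. parapsilosis ATCC 22019 served as QC strains. Arithmetic means are reported, and geometric means were used for comparison.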

Candida albicans [2] = assay: Antimicrobial activity against Candida albicans A15 harboring FKS1 T1933Y mutant gene and FKS1 hotspot1 S645S/P mutant gene by M27-A3 method in presence of 50% human serum; format: functional; how it was run: as §1
[3] = Inhibition of Candida albicans 89 1,3-beta-D-glucan synthase subunit FKS1p C1934A mutant
How it was run: (§2)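 Enzyme is product-entrapped 1,3-β-D-glucan synthase, enriched from membranes of each strain grown at 37°C with shaking in YPD broth to early stationary phase. Filtration polymerization assay uses [3H]UDPG, started by adding enzyme and run 60 min at 25°C. Echinocandins are added as serial dilutions, with 1% DMSO controls for anidulafungin. IC50 is from a variable-slope sigmoidal fit; values are triplicate arithmetic means.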

Candida albicans [4] = assay: Activity at Candida albicans 36082 1,3-beta-D-glucan synthase subunit FKS1p
How it was run: (§3)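 Glucan synthase from cells grown at 37°C with vigorous shaking to early stationary phase in YPD. Membrane enzyme enriched by product entrapment. Serial echinocandin dilutions; ANF controls held 1% DMSO. Reaction started by adding enzyme, run 60 min at 25°C in a filtration polymerization assay, stopped on ice. IC50 from a variable-slope sigmoidal fit; means of three repetitions on separate days.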

Candida albicans [5] = assay: Antimicrobial activity against Candida albicans 149 harboring FKS1 G1942T mutant gene and FKS1 hotspot1 D648Y mutant gene by M27-A3 method in presence of 50% human serum; format: functional; how it was run: as §1
[6] = Inhibition of Candida albicans 90028 1,3-beta-D-glucan synthase subunit FKS1p; how it was run: as §2
Candida albicans [7] = assay: Antimicrobial activity against Candida albicans 3795 by M27-A3 method; format: functional
How it was run: (§4)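 Broth microdilution per CLSI M27-A3 in RPMI 1640, with and without 50% human serum, in triplicate. C. krusei ATCC 6258 and C. parapsilosis ATCC 22019 served as quality-control strains. MIC reported as arithmetic mean of three repetitions on separate days.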

Candida albicans [8] = assay: Antimicrobial activity against Candida albicans 85 harboring FKS1 C1934T mutant gene and FKS1 hotspot1 S645F mutant gene by M27-A3 method in presence of 50% human serum; format: functional; how it was run: as §1
Candida albicans [9] = assay: Antimicrobial activity against Candida albicans 36082 by M27-A3 method; format: functional; how it was run: as §4
Candida albicans [10] = assay: Antimicrobial activity against Candida albicans 3107 by M27-A3 method in presence of 50% human serum; format: functional; how it was run: as §1
Candida albicans [11] = assay: Activity at Candida albicans 90 1,3-beta-D-glucan synthase subunit FKS1p G4082R mutant
How it was run: (§5)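 Product-entrapped 1,3-β-D-glucan synthase from cells grown in YPD at 37°C to early stationary phase. Wells held 50 mM HEPES pH 7.5, 10% glycerol, 1.5 mg/ml BSA, 25 mM KF, 1 mM EDTA, 25 μM GTP-γ-S, 1 μg enzyme and [3H]UDPG (0.015–2 mM). Reactions ran 60 min at 25°C. Vmax and Km came from Lineweaver-Burke plots, in triplicate.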

Candida albicans [12] = assay: Antimicrobial activity against Candida albicans 194 harboring FKS1 C1934T/G4082R mutant gene and FKS1 hotspot1 S645F mutant gene and FKS1 hotspot2 R1361R/H mutant gene by M27-A3 method; format: functional; how it was run: as §1
Candida albicans [13] = assay: Antimicrobial activity against Candida albicans 89 harboring FKS1 C1934A mutant gene and FKS1 hotspot1 S645Y mutant gene by M27-A3 method; format: functional; how it was run: as §1
Candida albicans [14] = assay: Antimicrobial activity against Candida albicans 205 harboring FKS1 T1933C mutant gene and FKS1 hotspot1 S645P mutant gene by M27-A3 method; format: functional; how it was run: as §1
Candida albicans [15] = assay: Activity at Candida albicans 3107 1,3-beta-D-glucan synthase subunit FKS1p; how it was run: as §3
[16] = Inhibition of Candida albicans 177 1,3-beta-D-glucan synthase subunit FKS1p T1922C mutant; how it was run: as §2
[17] = Inhibition of Candida albicans 194 1,3-beta-D-glucan synthase subunit FKS1p C1934T/G4082R mutant; how it was run: as §2
Candida albicans [18] = assay: Activity at Candida albicans 119 1,3-beta-D-glucan synthase subunit FKS1p T1921C mutant; how it was run: as §5
Candida albicans [19] = assay: Activity at Candida albicans 2762 1,3-beta-D-glucan synthase subunit FKS1p T1922C mutant; how it was run: as §5
Candida albicans [20] = assay: Activity at Candida albicans 85 1,3-beta-D-glucan synthase subunit FKS1p C1934T mutant; how it was run: as §5
Candida albicans [21] = assay: Antimicrobial activity against Candida albicans SC5314 by M27-A3 method; format: functional; how it was run: as §4
Candida albicans [22] = assay: Antimicrobial activity against Candida albicans 90028 by M27-A3 method in presence of 50% human serum; format: functional; how it was run: as §1
Candida albicans [23] = assay: Activity at Candida albicans A15-10 1,3-beta-D-glucan synthase subunit FKS1p T1933C mutant
[24] = Inhibition of Candida albicans 149 1,3-beta-D-glucan synthase subunit FKS1p G1942T mutant; how it was run: as §2
Candida albicans [25] = assay: Activity at Candida albicans 121 1,3-beta-D-glucan synthase subunit FKS1p G4082A mutant; how it was run: as §5
[26] = Inhibition of Candida albicans 122 1,3-beta-D-glucan synthase subunit FKS1p C1946A mutant; how it was run: as §2
Candida albicans [27] = assay: Antimicrobial activity against Candida albicans 121 harboring FKS1 G4082A mutant gene and FKS1 hotspot2 R1361H mutant gene by M27-A3 method; format: functional; how it was run: as §1
Candida albicans [28] = assay: Antimicrobial activity against Candida albicans 89 harboring FKS1 C1934A mutant gene and FKS1 hotspot1 S645Y mutant gene by M27-A3 method in presence of 50% human serum; format: functional; how it was run: as §1
[29] = Inhibition of Candida albicans 121 1,3-beta-D-glucan synthase subunit FKS1p G4082A mutant; how it was run: as §2
Candida albicans [30] = assay: Activity at Candida albicans 90028 1,3-beta-D-glucan synthase subunit FKS1p; how it was run: as §3
[31] = Inhibition of Candida albicans 3107 1,3-beta-D-glucan synthase subunit FKS1p; how it was run: as §2
Candida albicans [32] = assay: Activity at Candida albicans 5415 1,3-beta-D-glucan synthase subunit FKS1p T1933C mutant; how it was run: as §5
Candida albicans [33] = assay: Activity at Candida albicans 205 1,3-beta-D-glucan synthase subunit FKS1p T1933C mutant; how it was run: as §5

CCCCCOc1ccc(-c2ccc(-c3ccc(C(=O)N[C@H]4C[C@@H](O)[C@@H](O)NC(=O)[C@@H]5[C@@H](O)[C@@H](C)CN5C(=O)[C@H]([C@@H](C)O)NC(=O)[C@H]([C@H](O)[C@@H](O)c5ccc(O)cc5)NC(=O)[C@@H]5C[C@@H](O)CN5C(=O)[C@H]([C@@H](C)O)NC4=O)cc3)cc2)cc1 [ANIDULAFUNGIN] ({pTerphenylCO(4''-OnC5H11)}-[Orn(4R-OH,5R-OH)]T[Hyp][hTyr(3S-OH,4S-OH)]T[Pro(3S-OH,4S-Me)]; lactam 1-C)
MIC (Candida albicans [1]): 8 µg/mL | MIC (Candida albicans [2]): 2 µg/mL | IC50 [3]: 2.739 µg/mL (≈ 2.4 µM) | Ki [3]: 1.16337 µg/mL (≈ 1.02 µM) | Km (Candida albicans [4]): 89 µM | Vmax (Candida albicans [4]): 5.87 nmol/min | MIC (Candida albicans [5]): 4 µg/mL | IC50 [6]: 0.00183 µg/mL (≈ 0.0016 µM) | Ki [6]: 0.00063 µg/mL (≈ 0.000553 µM) | MIC (Candida albicans [7]): 0.06 µg/mL (≈ 0.0526 µM) | MIC (Candida albicans [8]): 8 µg/mL | MIC (Candida albicans [9]): 0.03 µg/mL (≈ 0.0263 µM) | MIC (Candida albicans [10]): 0.25 µg/mL | Km (Candida albicans [11]): 31 µM | Vmax (Candida albicans [11]): 2.36 nmol/min | MIC (Candida albicans [12]): 4 µg/mL (≈ 3.51 µM) | MIC (Candida albicans [13]): 2 µg/mL (≈ 1.75 µM) | MIC (Candida albicans [14]): 1.33 µg/mL (≈ 1.17 µM) | Km (Candida albicans [15]): 102 µM | Vmax (Candida albicans [15]): 6.04 nmol/min | IC50 [16]: 2.622 µg/mL (≈ 2.3 µM) | Ki [16]: 4.34233 µg/mL (≈ 3.81 µM) | IC50 [17]: 0.782 µg/mL (≈ 0.686 µM) | Ki [17]: 0.29924 µg/mL (≈ 0.262 µM) | Km (Candida albicans [18]): 54 µM | Vmax (Candida albicans [18]): 2.54 nmol/min | Km (Candida albicans [19]): 108 µM | Vmax (Candida albicans [19]): 3.57 nmol/min | Km (Candida albicans [20]): 25 µM | Vmax (Candida albicans [20]): 1.83 nmol/min | MIC (Candida albicans [21]): 0.08 µg/mL (≈ 0.0702 µM) | MIC (Candida albicans [22]): 0.25 µg/mL | Km (Candida albicans [23]): 91 µM | Vmax (Candida albicans [23]): 3.26 nmol/min | IC50 [24]: 0.0933 µg/mL (≈ 0.0818 µM) | Ki [24]: 0.17055 µg/mL (≈ 0.15 µM) | Km (Candida albicans [25]): 129 µM | Vmax (Candida albicans [25]): 4.41 nmol/min | IC50 [26]: 0.491 µg/mL (≈ 0.431 µM) | Ki [26]: 0.64607 µg/mL (≈ 0.567 µM) | MIC (Candida albicans [27]): 0.25 µg/mL (≈ 0.219 µM) | MIC (Candida albicans [28]): 8 µg/mL | IC50 [29]: 0.07599 µg/mL (≈ 0.0666 µM) | Ki [29]: 0.08457 µg/mL (≈ 0.0742 µM) | Km (Candida albicans [30]): 67 µM | Vmax (Candida albicans [30]): 4.71 nmol/min | IC50 [31]: 0.00312 µg/mL (≈ 0.00274 µM) | Ki [31]: 0.00167 µg/mL (≈ 0.00146 µM) | Km (Candida albicans [32]): 98 µM | Vmax (Candida albicans [32]): 3.12 nmol/min | Km (Candida albicans [33]): 116 µM | Vmax (Candida albicans [33]): 5.54 nmol/min

— ChEMBL document CHEMBL1629579, “Correlating echinocandin MIC and kinetic inhibition of fks1 mutant glucan synthases for Candida albicans: implications for interpretive breakpoints” (Antimicrob Agents Chemother, 2009)
